The record followed here is ChEMBL document CHEMBL4354876, “A Selective Modulator of Peroxisome Proliferator-Activated Receptor γ with an Unprecedented Binding Mode” (J Med Chem, 2020).

Each structure is given as a SMILES string. Activity calls are given as the source filed them. No cut-off for these calls is given here.

For series [1], the target named is T1, Peroxisome proliferator-activated receptor gamma (Homo sapiens) (UniProt P37231).
T1 sequence (whole entry): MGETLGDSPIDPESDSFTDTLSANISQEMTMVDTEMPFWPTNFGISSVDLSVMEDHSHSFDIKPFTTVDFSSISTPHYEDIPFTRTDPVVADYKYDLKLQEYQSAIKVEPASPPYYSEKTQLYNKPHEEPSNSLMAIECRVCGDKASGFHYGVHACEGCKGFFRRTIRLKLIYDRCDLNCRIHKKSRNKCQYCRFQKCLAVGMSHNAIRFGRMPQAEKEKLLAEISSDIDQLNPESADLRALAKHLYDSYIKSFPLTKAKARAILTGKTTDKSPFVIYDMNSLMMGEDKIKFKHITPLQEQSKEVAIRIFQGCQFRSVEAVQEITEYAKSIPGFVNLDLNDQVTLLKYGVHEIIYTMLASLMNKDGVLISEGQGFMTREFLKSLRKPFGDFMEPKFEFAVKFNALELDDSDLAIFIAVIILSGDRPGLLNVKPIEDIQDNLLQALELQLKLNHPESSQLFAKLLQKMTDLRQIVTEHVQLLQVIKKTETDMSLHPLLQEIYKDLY
Nature of the series: Selective modulation of PPARgamma in human HepG2 cells assessed as induction of adiponectin mRNA expression at 1 uM measured after 12 hrs by qPCR analysis. The class given is cell-based. In a few lines:
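HepG2 cells were incubated with test compound at 1 µM. mRNA of the PPARγ target genes adiponectin and ANGPTL4 was quantified. Mean±S.E.M., n≥3.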
(In general: In qPCR the cycle at which signal appears reflects the starting amount.)

A further series concerns NHDF. Nature of the series: Induction of adipogenesis in NHDF assessed as reduction in fibroblast differentiation into matured adipocytes at 2 uM administered on day 3 of differentiation 1 and day 5 of differentiation 2 followed by media refreshment at 2 days interval up to 13 days and measured on day 14 by Oil red O staining based light microscopic analysis. The class given is cell-based. To be noted: human. An outline of the steps:
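Primary human fibroblasts (NHDF) were differentiated to mature adipocytes and treated with ligand or DMSO; the test compound was used at 0.2, 2 and 20 µM and the reference at 2 µM. Lipid accumulation was read by Oil Red O staining, with four replicates.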

Series [2] can be described thus: Partial agonist activity at recombinant PPARgamma LBD/N-terminal GFP-fused RXRalpha mutant LBD (unknown origin) assessed as increase in biotinylated-CBP peptide recruitment measured after 2 hrs by HTRF assay. Set-up: species or system Homo sapiens. In a few lines: (§1)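 Cell-free HTRF assay of coactivator peptide recruitment (CBP or SRC-1) to the recombinant PPARγ:RXRα heterodimer.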
In general terms: TR-FRET usually uses a lanthanide donor and a delayed reading to cut background.

Series [3] is described as follows: Partial agonist activity at recombinant PPARgamma LBD/N-terminal GFP-fused RXRalpha mutant LBD (unknown origin) assessed as increase in biotinylated-SRC1 peptide recruitment measured after 2 hrs by HTRF assay. Set-up: species or system Homo sapiens. In a few lines:
as §1

In general, EC50 refers to the concentration needed to bring the measured effect to its halfway point. Regarding `CN(CCOc1ccc(CC2SC(=O)NC2=O)cc1)c1ccccn1` (centres undefined) [ROSIGLITAZONE], the outcome in series [1] was Active. In the series on NHDF, the Activity result is “Toxic”. Besides, the figures for the EC50 in series [2] and in series [3] were 121 nM and 116 nM, respectively.
